Common to all, as to type: functional
In assay [1] the test system is Staphylococcus aureus. In words: Antimicrobial activity against drug-susceptible Staphylococcus aureus 209P JC-1 after 20 hrs by agar dilution method. An outline of the steps: (§1)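 Agar dilution MIC. S. aureus seed culture was grown in sensitivity test broth. Cell suspension (about 10⁶ CFU/ml) was inoculated onto sensitivity disk agar with 5% horse blood and incubated at 37 °C for 20 h. MIC was the lowest drug concentration that prevented visible growth.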
On the technique in general: In agar dilution, organisms are placed on agar that contains the substance at set levels.

Assay [2] concerns Streptococcus pneumoniae. In words: Antimicrobial activity against drug-susceptible Streptococcus pneumoniae 2 after 20 hrs by agar dilution method. An outline of the steps: (§2)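 Streptococci, H. influenzae and M. catarrhalis were precultured on blood agar plates. Suspensions of about 10⁶ CFU/ml were inoculated onto sensitivity disk agar supplemented with 5% horse blood and incubated at 37 °C for 20 h. MIC was read as the lowest drug concentration with no visible growth.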

For assay [3], the system named is Moraxella catarrhalis. The experiment in a line: Antimicrobial activity against drug-susceptible Moraxella catarrhalis 1 after 20 hrs by agar dilution method. Summed up:
as §2

Assay [4] has as its system Haemophilus influenzae. In words: Antimicrobial activity against drug-susceptible Haemophilus influenzae 1 after 20 hrs by agar dilution method. Summed up:
as §2

The subject of assay [5] is Staphylococcus aureus. In words: Antimicrobial activity against drug-susceptible Staphylococcus aureus 2 after 20 hrs by agar dilution method. An outline of the steps:
as §1

Assay [6] deals with Haemophilus influenzae. The experiment in a line: Antimicrobial activity against drug-susceptible Haemophilus influenzae 4 after 20 hrs by agar dilution method. An outline of the steps:
as §2

Assay [7] deals with Streptococcus pneumoniae. In words: Antimicrobial activity against Streptococcus pneumoniae 8 expressing inducible ermB after 20 hrs by agar dilution method. An outline of the steps:
as §2

The subject of assay [8] is Streptococcus pneumoniae. The experiment in a line: Antimicrobial activity against Streptococcus pneumoniae 10 expressing mefA after 20 hrs by agar dilution method. Summed up:
as §2

For assay [9], the system named is Streptococcus pneumoniae. The experiment in a line: Antimicrobial activity against drug-susceptible Streptococcus pneumoniae DP1 Type1 after 20 hrs by agar dilution method. An outline of the steps: as §2
Assay [10] relates to Streptococcus pneumoniae. The experiment in a line: Antimicrobial activity against Streptococcus pneumoniae 9 expressing mefA after 20 hrs by agar dilution method. An outline of the steps:
as §2

The test system of assay [11] is Haemophilus influenzae. The experiment in a line: Antimicrobial activity against drug-susceptible Haemophilus influenzae 2 after 20 hrs by agar dilution method. Summed up:
as §2

Assay [12] relates to Streptococcus pyogenes. In words: Antimicrobial activity against Streptococcus pyogenes 3 expressing mefA after 20 hrs by agar dilution method. An outline of the steps:
as §2

The test system of assay [13] is Moraxella catarrhalis. In words: Antimicrobial activity against drug-susceptible Moraxella catarrhalis 2 after 20 hrs by agar dilution method. An outline of the steps:
as §2

In assay [14] the test system is Streptococcus pneumoniae. The experiment in a line: Antimicrobial activity against drug-susceptible Streptococcus pneumoniae 3 after 20 hrs by agar dilution method. An outline of the steps:
as §2

Assay [15] deals with Streptococcus pneumoniae. The experiment in a line: Antimicrobial activity against Streptococcus pneumoniae 7 expressing inducible ermB after 20 hrs by agar dilution method. An outline of the steps: as §2
In assay [16] the test system is Streptococcus pyogenes. The experiment in a line: Antimicrobial activity against drug-susceptible Streptococcus pyogenes 1 after 20 hrs by agar dilution method. Summed up:
as §2

Assay [17] has as its system Haemophilus influenzae. The experiment in a line: Antimicrobial activity against drug-susceptible Haemophilus influenzae 3 after 20 hrs by agar dilution method. An outline of the steps:
as §2

Assay [18] relates to Staphylococcus aureus. In words: Antimicrobial activity against drug-susceptible Staphylococcus aureus 3 after 20 hrs by agar dilution method. An outline of the steps:
as §1

The subject of assay [19] is Streptococcus pneumoniae. The experiment in a line: Antimicrobial activity against Streptococcus pneumoniae 5 constitutively expressing ermB/mefA after 20 hrs by agar dilution method. The following applies: Streptococcus pneumoniae, 20 h; read-out: MIC. Summed up:
as §2

Assay [20] relates to Streptococcus pneumoniae. The experiment in a line: Antimicrobial activity against Streptococcus pneumoniae 6 constitutively expressing ermB after 20 hrs by agar dilution method. The following applies: Streptococcus pneumoniae, 20 h; read-out: MIC. An outline of the steps: as §2
For assay [21], the system named is Staphylococcus aureus. In words: Antimicrobial activity against Staphylococcus aureus 6 expressing inducible ermB after 20 hrs by agar dilution method. Summed up: as §1
Assay [22] has as its system Streptococcus pyogenes. In words: Antimicrobial activity against Streptococcus pyogenes 2 constitutively expressing ermB after 20 hrs by agar dilution method. An outline of the steps:
as §2

The test system of assay [23] is Staphylococcus aureus. In words: Antimicrobial activity against Staphylococcus aureus 4 constitutively expressing ermA after 20 hrs by agar dilution method. An outline of the steps: as §1
For assay [24], the system named is Staphylococcus aureus. The experiment in a line: Antimicrobial activity against Staphylococcus aureus 5 expressing inducible ermB after 20 hrs by agar dilution method. An outline of the steps:
as §1

[25] abbreviates: Staphylococcus aureus, 209P, 20 h, read-out: MIC.
Setting [26] is: Streptococcus pneumoniae, 20 h, read-out: MIC.
The mark [27] stands for this setting: Moraxella catarrhalis, 20 h, read-out: MIC.
Where [28] appears, read: Haemophilus influenzae, 20 h, read-out: MIC.
The mark [29] stands for this setting: Staphylococcus aureus, 20 h, read-out: MIC.
The mark [30] stands for this setting: Streptococcus pyogenes, 20 h, read-out: MIC.

In brackets after ≈: the same amount, converted by molar mass.

As to `CCOC(=O)[C@H]1[C@H](C)O[C@@H](O[C@H]2[C@H](N(C)C)[C@@H](O)[C@H](O[C@H]3[C@@H](CC=O)C[C@@H](C)[C@@H](O)CN(C)CCC(CCCc4cnc5ccccc5c4)NC(=O)C[C@@H](OC(=O)CC)[C@@H]3OC)O[C@@H]2C)C[C@@]1(C)O` (stereo in doubt), the MIC was determined as 1 µg/mL (≈ 1.03 µM) in the assay with Staphylococcus aureus [1]; 0.06 µg/mL (≈ 0.0617 µM) in the assay on Streptococcus pneumoniae [2]; 8 µg/mL (≈ 8.22 µM) in the assay on Moraxella catarrhalis [3]; 32 µg/mL (≈ 32.9 µM) in the assay with Haemophilus influenzae [4]; 2 µg/mL (≈ 2.06 µM) in the assay with Staphylococcus aureus [5]; 16 µg/mL (≈ 16.4 µM) against Haemophilus influenzae [6]. For the same molecule, the MIC against Streptococcus pneumoniae [7] was 8 µg/mL (≈ 8.22 µM); against Streptococcus pneumoniae [8], 0.06 µg/mL (≈ 0.0617 µM); in the assay with Streptococcus pneumoniae [9] it was 0.03 µg/mL (≈ 0.0308 µM); in the assay on Streptococcus pneumoniae [10] it was 0.06 µg/mL (≈ 0.0617 µM); with Haemophilus influenzae [11], 2 µg/mL (≈ 2.06 µM); in the assay on Streptococcus pyogenes [12], 1 µg/mL (≈ 1.03 µM). The MIC against Moraxella catarrhalis [13] was determined as 4 µg/mL (≈ 4.11 µM); in the assay on Streptococcus pneumoniae [14] it was 0.06 µg/mL (≈ 0.0617 µM); with Streptococcus pneumoniae [15], 8 µg/mL (≈ 8.22 µM); against Streptococcus pyogenes [16], 0.25 µg/mL (≈ 0.257 µM); in the assay on Haemophilus influenzae [17], 8 µg/mL (≈ 8.22 µM); in the assay with Staphylococcus aureus [18], 0.5 µg/mL (≈ 0.514 µM).

Consider `CCOC(=O)[C@H]1[C@H](C)O[C@@H](O[C@H]2[C@H](N(C)C)[C@@H](O)[C@H](O[C@H]3[C@@H](CC=O)C[C@@H](C)[C@@H](O)CN(CCCCc4ccccc4)CCC(C)NC(=O)C[C@@H](OC(=O)CC)[C@@H]3OC)O[C@@H]2C)C[C@@]1(C)OC(C)=O` (stereo in doubt; form 1), for which the MIC in the assay with Staphylococcus aureus [1] (setting [25]) is 0.25 µg/mL (≈ 0.256 µM); with Streptococcus pneumoniae [2] (setting [26]), 0.13 µg/mL (≈ 0.133 µM); in the assay with Streptococcus pneumoniae [19], greater than 128 µg/mL; with Moraxella catarrhalis [3] (setting [27]), 0.13 µg/mL (≈ 0.133 µM); with Streptococcus pneumoniae [20], greater than 128 µg/mL; with Haemophilus influenzae [4] (setting [28]) it was 16 µg/mL (≈ 16.4 µM). Moreover, the MIC was found to be 1 µg/mL (≈ 1.02 µM) with Staphylococcus aureus [5] (setting [29]); 0.5 µg/mL (≈ 0.511 µM) in the assay with Staphylococcus aureus [21]; 4 µg/mL (≈ 4.09 µM) in the assay with Haemophilus influenzae [6] (setting [28]); 128 µg/mL (≈ 131 µM) in the assay on Streptococcus pneumoniae [7]; 0.25 µg/mL (≈ 0.256 µM) in the assay with Streptococcus pneumoniae [8] (setting [26]); 0.06 µg/mL (≈ 0.0613 µM) in the assay with Streptococcus pneumoniae [9]. Besides, the MIC was greater than 128 µg/mL against Streptococcus pyogenes [22]; 0.25 µg/mL (≈ 0.256 µM) in the assay on Streptococcus pneumoniae [10] (setting [26]); 1 µg/mL (≈ 1.02 µM) in the assay with Haemophilus influenzae [11] (setting [28]); 0.25 µg/mL (≈ 0.256 µM) in the assay on Streptococcus pyogenes [12] (setting [30]); 0.13 µg/mL (≈ 0.133 µM) in the assay on Moraxella catarrhalis [13] (setting [27]); greater than 128 µg/mL with Staphylococcus aureus [23]. For the same molecule, the MIC in the assay with Streptococcus pneumoniae [15] is 128 µg/mL (≈ 131 µM); with Streptococcus pyogenes [16] (setting [30]), 0.06 µg/mL (≈ 0.0613 µM); in the assay on Haemophilus influenzae [17] (setting [28]), 4 µg/mL (≈ 4.09 µM); in the assay on Staphylococcus aureus [24] (setting [29]) it was 0.25 µg/mL (≈ 0.256 µM); in the assay on Staphylococcus aureus [18] (setting [29]) it was 0.25 µg/mL (≈ 0.256 µM).

For the molecule `CCOC(=O)[C@H]1[C@H](C)O[C@@H](O[C@H]2[C@H](N(C)C)[C@@H](O)[C@H](O[C@H]3[C@@H](CC=O)C[C@@H](C)[C@@H](O)CN(C)CCC(C/C=C/c4cnc5ccccc5c4)NC(=O)C[C@@H](OC(=O)CC)[C@@H]3OC)O[C@@H]2C)C[C@@]1(C)O` (stereo in doubt; form 2), the MIC was 1 µg/mL (≈ 1.03 µM) with Staphylococcus aureus [1]; 0.25 µg/mL (≈ 0.257 µM) with Streptococcus pneumoniae [2]; 8 µg/mL (≈ 8.24 µM) against Moraxella catarrhalis [3]; 64 µg/mL (≈ 65.9 µM) against Haemophilus influenzae [4]; 2 µg/mL (≈ 2.06 µM) in the assay with Staphylococcus aureus [5]; 32 µg/mL (≈ 32.9 µM) with Haemophilus influenzae [6]. Further, the MIC with Streptococcus pneumoniae [7] is greater than 128 µg/mL; against Streptococcus pneumoniae [8], 0.25 µg/mL (≈ 0.257 µM); against Streptococcus pneumoniae [9], 0.13 µg/mL (≈ 0.134 µM); in the assay with Streptococcus pneumoniae [10] it was 0.5 µg/mL (≈ 0.515 µM); in the assay on Haemophilus influenzae [11], 4 µg/mL (≈ 4.12 µM); against Streptococcus pyogenes [12], 4 µg/mL (≈ 4.12 µM). The MIC in the assay on Moraxella catarrhalis [13] was 4 µg/mL (≈ 4.12 µM); in the assay with Streptococcus pneumoniae [14] it was 0.25 µg/mL (≈ 0.257 µM); in the assay on Streptococcus pneumoniae [15], greater than 128 µg/mL; with Streptococcus pyogenes [16], 0.5 µg/mL (≈ 0.515 µM); in the assay on Haemophilus influenzae [17], 16 µg/mL (≈ 16.5 µM); in the assay on Staphylococcus aureus [24] it was 1 µg/mL (≈ 1.03 µM). The molecule also displayed an MIC in the assay on Staphylococcus aureus [18] of 0.5 µg/mL (≈ 0.515 µM).

`CCC(=O)O[C@@H]1CC(=O)O[C@H](C)C/C=C/C=C/[C@H](OC(C)=O)[C@H](C)C[C@H](CC=O)[C@H](O[C@@H]2O[C@H](C)[C@@H](O[C@H]3C[C@@](C)(OC(C)=O)[C@@H](OC(=O)CC)[C@H](C)O3)[C@H](N(C)C)[C@H]2O)[C@H]1OC` [MIOCAMYCIN]: the MIC with Staphylococcus aureus [1] (setting [25]) was 0.5 µg/mL (≈ 0.557 µM); in the assay with Streptococcus pneumoniae [2] (setting [26]), 0.5 µg/mL (≈ 0.557 µM); in the assay with Streptococcus pneumoniae [19], greater than 128 µg/mL; with Moraxella catarrhalis [3] (setting [27]), 1 µg/mL (≈ 1.11 µM); in the assay on Streptococcus pneumoniae [20], greater than 128 µg/mL; in the assay on Haemophilus influenzae [4] (setting [28]), 64 µg/mL (≈ 71.3 µM). Besides, the MIC in the assay with Staphylococcus aureus [5] (setting [29]) came out at 1 µg/mL (≈ 1.11 µM); against Staphylococcus aureus [21], 1 µg/mL (≈ 1.11 µM); with Haemophilus influenzae [6] (setting [28]), 16 µg/mL (≈ 17.8 µM); in the assay with Streptococcus pneumoniae [7] (setting [26]), 128 µg/mL (≈ 143 µM); with Streptococcus pneumoniae [8] (setting [26]) it was 0.5 µg/mL (≈ 0.557 µM); in the assay with Streptococcus pneumoniae [9] (setting [26]), 0.25 µg/mL (≈ 0.278 µM). Moreover, the MIC in the assay on Streptococcus pyogenes [22] was greater than 128 µg/mL; in the assay on Streptococcus pneumoniae [10] (setting [26]) it was 0.5 µg/mL (≈ 0.557 µM); in the assay with Haemophilus influenzae [11] (setting [28]), 2 µg/mL (≈ 2.23 µM); with Streptococcus pyogenes [12] (setting [30]) it was 0.5 µg/mL (≈ 0.557 µM); with Moraxella catarrhalis [13] (setting [27]) it was 2 µg/mL (≈ 2.23 µM); against Staphylococcus aureus [23], greater than 128 µg/mL. The MIC with Streptococcus pneumoniae [15] (setting [26]) was 64 µg/mL (≈ 71.3 µM); in the assay with Streptococcus pyogenes [16] (setting [30]), 0.25 µg/mL (≈ 0.278 µM); in the assay on Haemophilus influenzae [17] (setting [28]), 32 µg/mL (≈ 35.6 µM); with Staphylococcus aureus [24] (setting [29]), 0.5 µg/mL (≈ 0.557 µM); in the assay on Staphylococcus aureus [18] (setting [29]), 0.5 µg/mL (≈ 0.557 µM).

The values are drawn from ChEMBL document CHEMBL1151705, “Novel azalides derived from 16-membered macrolides. Part II: Isolation of the linear 9-formylcarboxylic acid and its sequential macrocyclization with an amino alcohol or an azidoamine” (2008).
